Source: the RNAGym collection of RNA variant scans (doi:10.1126/science.aae0568)
This sample holds only a part of the variants without activity.

B1: tRNA (parent)
chain: GUUCCGUUGGCGUAAUGGUAACGCGUCUCCCUCCUAAGGAGAAGACUGCGGGUUCGAGUCCCGUACGGAACG

Variants of: B1
Assay: yeast fitness relative to wild type (ratio to wild type); higher = fitter; tRNA-Arg(CCU), competitive growth, 37 C, YPD
Method in brief: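 Amplicons of the tRNA-Arg(CCU) gene were sequenced, 100-nucleotide paired-end, from the start population and from each end population of a pooled yeast competition. The competition, in six parallel replicates, lasted 24 hours in YPD at 37°C. Fitness relative to wild type was calculated from changes in genotype frequencies. Genotypes had to have ≥ 100 starting reads, and estimates < 0.5 were set to 0.5.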

With GUUCCGUUGGCGUCAUGGUAACGCGUCUCCCUCCUAAGGAGGAGACUACGGGUUCGAGUCCCGUACGGAACG [A14C A42G G48A] as the variant, how does the yeast fitness read?
Its yeast fitness is no more than 0.5.

Which yeast fitness does the source give for GUUCCGUUGGCGUCAUGGUUACGCGUCUCCUUCCUAACGAGAAGACUGCGGGUUCGAGUCCCGUACGGAACG [A14C A20U C31U G38C] here?
Its yeast fitness is no more than 0.5.

Which yeast fitness does the source give for GUUCCGUUGGCGUCAUGGUAACGCGUCUCCCUCCUUAGGAGAAGACUGCGGGUUCGAGUCCCGUACGAAACG [A14C A36U G68A] here?
Its yeast fitness is no more than 0.5.

For GUUCCGUUGGCGUCAUGGUCACGCGUCUCCCUCCUAAGGAGGAAACCGCGGGUUCGAGUCCCGUACGGAACG [A14C A20C A42G G44A U47C], which yeast fitness is on record?
The yeast fitness was no more than 0.5.

With GUUCCGUUGGCGUCAUGGUCACGCGUCUCCCUCUUAAGGAGAACACUGCCGGUUCGAGUCCUGUACGGAACG [A14C A20C C34U G44C G50C C62U] as the variant, how does the yeast fitness read?
Its yeast fitness is no more than 0.5.

With GUUCCGUUGGCGUCAUGGUUACGCGUCUCCCUCCUAAGGAGAAGACUGCGGGUUCGAGUGCCGUACGGAACG [A14C A20U C60G] as the variant, how does the yeast fitness read?
Its yeast fitness is 0.571.

For GUUCCGUUGGCGUCUUGCUAACGCGUCUCCCUCCUAAGGAGAAGACUGCGGGUUCGAGUCCCGUACGGAACG [A14C A15U G18C], which yeast fitness is on record?
The yeast fitness was 0.67.

For GUUCCGUUGGCGUCAUGGUUACGCGUCUCCAUCCUAAGGAGAAGACUGCGGGUUCGAGUCCCGUACGGAACG [A14C A20U C31A], which yeast fitness is on record?
Its yeast fitness is no more than 0.5.

With GUUCCGUUGGCGUCAUGGUUACGCGUCUCCUUCCUAAGGAGAAGACUGCGGGUUCGAGUCCCGUACGGAACG [A14C A20U C31U] as the variant, how does the yeast fitness read?
Its yeast fitness is no more than 0.5.

Which yeast fitness does the source give for GUUCCGUUGGCGUCUUGGUAACGCGUCUCCCUACUAGGGAGAAGACUGCGGGUUCGAGUCCCGUACGGAACG [A14C A15U C33A A37G] here?
Its yeast fitness is 0.596.

Which yeast fitness does the source give for GUUCCGUUGGCGUCAUGGUGACGCGUCUCUCUCCUAAGGAGAAGACUGCGGGUUCGAGUCCCGUACGGAACG [A14C A20G C30U] here?
The yeast fitness was no more than 0.5.

For GUUCCGUUGGCGUCGUGGUAACCCGUCUCCCUCCUAAGGAGAAGACUGCGGGUUCGCGUCCCGUACGGAACG [A14C A15G G23C A57C], which yeast fitness is on record?
Its yeast fitness is no more than 0.5.

Which yeast fitness does the source give for GUUCCGUUGGCGUCAUGGUAACGCGUCUCCCUCCUAAGGAGAGGACUGCGGGUUCGAGUCCCGAACGGAACG [A14C A43G U64A] here?
The yeast fitness was no more than 0.5.

For GUUCCGUUGGCGUCAUGGUACCGCGUCUCCCUCCUAAGAAGAAGACUGGGGGUUCGAGUCCCGUACGGAACG [A14C A21C G39A C49G], which yeast fitness is on record?
The yeast fitness was no more than 0.5.

Which yeast fitness does the source give for GUUCCGUUGGCGUCAUGGUAACGCGUCUCCCUCCUAAGGAGGAGACUGCGGGUUCGAGUCCCGUACGCAACG [A14C A42G G68C] here?
Its yeast fitness is no more than 0.5.

For GUUCCGUUGGCGUCAUGGUUACGCCUCUCCCUCCUAAGGAGACGACUGCGGGUUCGAGUCCCGUACGGAACG [A14C A20U G25C A43C], which yeast fitness is on record?
Its yeast fitness is no more than 0.5.

For GUUCCGUUGGCGUCGUGGUAACGCCUCUCCCACCUAAGGAGACGACUGCGGGUUCGAGUCCCAUACGGCACG [A14C A15G G25C U32A A43C G63A A69C], which yeast fitness is on record?
The yeast fitness was no more than 0.5.

With GUUCCGUUGGCGUCGUCGUAACGCGUCUCCCUCCUAAGGAGAAGCCUGCGGGUUCGAGUCCCGUACGGAACG [A14C A15G G17C A45C] as the variant, how does the yeast fitness read?
Its yeast fitness is no more than 0.5.

With GUUCCGUUGGCGUCAUGGUAGUGCGUCUCCCUCCUAAGGAGAAGACAGCGGGUUCAAGUCCCGUACGGAACG [A14C A21G C22U U47A G56A] as the variant, how does the yeast fitness read?
Its yeast fitness is 0.622.

With GUUCCGUUGGCGUCAUGGUAACGCGUCUCCCUCCUAAGGAGUAGACUGCGGGUUCGAGUCCCGUACGGAACG [A14C A42U] as the variant, how does the yeast fitness read?
The yeast fitness was 0.524.

For GUUCCGUUGGCGUCAUGGUAACGCGUCUCCCUCCUAAGGAGGAGACUGCGGGUUCGAGUCCCGUACGGAACG [A14C A42G], which yeast fitness is on record?
The yeast fitness was 0.595.

For GUUCCGUUGGCGUCAUGGUAACGCGUCUCCCUCCUAAGGGGUAGACUGCGGGUUCGAGUCCCGUACGGAACG [A14C A40G A42U], which yeast fitness is on record?
Its yeast fitness is no more than 0.5.

With GUUCCGUUGGCGUCAUGGUAUCGCGUCUCCCUCCUAAGGGGAAGACUGCGGGUUCGAGUCCCGUCCGGAACG [A14C A21U A40G A65C] as the variant, how does the yeast fitness read?
Its yeast fitness is 0.621.

Which yeast fitness does the source give for GUUCCGUUGGCGUCAUGGUAACGCGUCUCCCUCCUACGGAGAAGACUGCGGGUUCGAGUCCCGUACGGAACG [A14C A37C] here?
The yeast fitness was 0.53.

For GUUCCGUUGGCGUCAUGGUAACGCGUCUCCCUCCUAUGGAGAAGACUGCGGGUUCGAGUCCCGUACGGAACG [A14C A37U], which yeast fitness is on record?
Its yeast fitness is 0.655.

For GUUCCGUUGGCGUCAUGGUAACGCGUCUCCCUCCUAAGGCGAAGACUGCGGGUUCGAGUCCCGUACGGAACG [A14C A40C], which yeast fitness is on record?
Its yeast fitness is 0.6.

With GUUCCGUUGGCGUCAUGGUCACGCGUCUCCCUGCUAAGGAGAAGACUGCGGGUUCGAGUCCCGUGCGGAACG [A14C A20C C33G A65G] as the variant, how does the yeast fitness read?
Its yeast fitness is no more than 0.5.

Which yeast fitness does the source give for GUUCCGUUGGCGUCAUGGUCACGCGUCUCCCCCCUAAGGAGAAGACUGCGGGUUCGAGUCCCGUACGGAACG [A14C A20C U32C] here?
Its yeast fitness is no more than 0.5.

For GUUCCGUUGGCGUCAUGGUAACGCGUCUCCCUCCUAGGGAGAAGACUGGGGGUUCGAGUCCCGUACGGAACG [A14C A37G C49G], which yeast fitness is on record?
Its yeast fitness is no more than 0.5.

With GUUCCGUUGGCGUCAUGGUAUCGCGUCUCCCUCCUAAGGAGCAGACUGCGGGUUCGACUCCCGAACGGCACG [A14C A21U A42C G58C U64A A69C] as the variant, how does the yeast fitness read?
The yeast fitness was no more than 0.5.

For GUUCCGUUGGCGUCUUGGUAACGCGUCUCUCUCGUAAGGAGAAGACUGCGGGUUCGAGUCACGAACGGUACG [A14C A15U C30U C34G C61A U64A A69U], which yeast fitness is on record?
Its yeast fitness is no more than 0.5.

With GUUCCGUUGGCGUCAUGGUAACGCGUCUCCCUCCUAAGGAGAAGCCUGCGGGUUCGAGUCCCGUACGGAACG [A14C A45C] as the variant, how does the yeast fitness read?
The yeast fitness was 0.702.

Which yeast fitness does the source give for GUUCCGUUGGCGUCAUGGUAACGCGUCUCCCUCCUAAGGGGAAGACUGCGGGUUCGAGUCCGGUACGAAACG [A14C A40G C62G G68A] here?
Its yeast fitness is no more than 0.5.

With GUUCCGUUGGCGUCAUGGUCACGCGUCUCCCUGCUAAGGAGAAGACUGCGGGUUCGAGUCCCGUCUGGAACG [A14C A20C C33G A65C C66U] as the variant, how does the yeast fitness read?
The yeast fitness was 0.758.

With GUUCCGUUGGCGUCUUGGUAACGCGUCUCCCUCCUAAGGAGAAGACUGCGGGUUCGAGUCCCGGAAGGAACG [A14C A15U U64G C66A] as the variant, how does the yeast fitness read?
Its yeast fitness is no more than 0.5.

Which yeast fitness does the source give for GUUCCGUUGGCGUCAUGGUAACGCGUCUCCCUCCUAAGGAGAAGCCUGCAGGUUCGAGUCCCGUACGGAACG [A14C A45C G50A] here?
Its yeast fitness is no more than 0.5.

With GUUCCGUUGGCGUCAUGGUAACGCGUCUCCCUCCUAAGGAGAUGACUGCGGGUUCGAGUCCCGUACGGAACG [A14C A43U] as the variant, how does the yeast fitness read?
The yeast fitness was 0.731.
